Screens as filed in PubChem.
The entries come from a sample that favours hits as a whole.
TLR9-MyD88 inh = inhibitors of human TLR9-MyD88 binding; inhibition, % at 4.98 µM; 340,000 compounds, 0.21% hits; AID 504734; CHO BLA complementation TLR9-MyD88, CCF4 FRET ratio; Q9NR96+Q99836;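 active = inhibition above the mean over all tested compounds plus 3 SD, cut at about 21% in these data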
XBP1 UPR activ = adaptive UPR (XBP1) activation. activation, % at 20 µM. 330,000 compounds, 0.33% hits. CHO-XBP1 luciferase reporter, IRE1-XBP1 UPR activation, luminescence; percent of tunicamycin response, DMSO as zero;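 active = versus positive control, 20 µM dose yields 30% or more activation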
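Test system: CHO-XBP1 luciferase reporter cells | Buffer or medium: Serum-containing F12 medium, 10% FBS | Schedule: 6 h compound exposure at 37 °C, 5% CO2 | Detection: Steady-Glo luciferase glow luminescence, 10 min after reagent addition | Read-out basis: Activation, % of tunicamycin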
TLR4 MyD88 comp = blocks binding of human TLR4 to MyD88 | 200,000 compounds, 0.18% hits | HeLa CL3-4 TLR4/MyD88 BLA complementation, FRET ratio | inhibition, % at 8.4 µM | O00206+Q99836; in the data active = inhibition above about 25%
Target sequence (O00206 whole entry, looked up): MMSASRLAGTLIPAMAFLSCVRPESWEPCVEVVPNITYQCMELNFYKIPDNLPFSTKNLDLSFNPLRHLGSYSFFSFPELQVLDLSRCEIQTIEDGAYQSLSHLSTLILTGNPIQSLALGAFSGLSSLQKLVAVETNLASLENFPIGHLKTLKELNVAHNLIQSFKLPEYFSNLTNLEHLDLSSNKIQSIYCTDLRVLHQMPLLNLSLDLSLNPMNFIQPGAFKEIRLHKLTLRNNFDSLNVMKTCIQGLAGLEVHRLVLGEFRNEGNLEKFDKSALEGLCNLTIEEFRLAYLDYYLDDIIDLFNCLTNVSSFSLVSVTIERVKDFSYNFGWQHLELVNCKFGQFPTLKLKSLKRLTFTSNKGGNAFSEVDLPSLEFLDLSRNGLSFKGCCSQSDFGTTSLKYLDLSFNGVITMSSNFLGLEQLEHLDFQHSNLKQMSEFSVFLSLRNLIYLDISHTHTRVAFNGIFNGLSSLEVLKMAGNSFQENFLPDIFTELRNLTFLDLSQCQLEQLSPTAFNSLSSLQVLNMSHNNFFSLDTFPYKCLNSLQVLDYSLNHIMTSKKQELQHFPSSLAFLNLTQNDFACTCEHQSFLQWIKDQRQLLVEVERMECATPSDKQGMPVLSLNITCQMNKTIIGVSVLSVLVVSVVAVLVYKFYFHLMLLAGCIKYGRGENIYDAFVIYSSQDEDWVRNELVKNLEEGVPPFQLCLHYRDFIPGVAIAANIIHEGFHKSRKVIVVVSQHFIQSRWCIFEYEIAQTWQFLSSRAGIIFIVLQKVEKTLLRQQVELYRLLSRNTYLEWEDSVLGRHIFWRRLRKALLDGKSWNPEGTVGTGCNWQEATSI
Target sequence (Q99836 whole entry, looked up): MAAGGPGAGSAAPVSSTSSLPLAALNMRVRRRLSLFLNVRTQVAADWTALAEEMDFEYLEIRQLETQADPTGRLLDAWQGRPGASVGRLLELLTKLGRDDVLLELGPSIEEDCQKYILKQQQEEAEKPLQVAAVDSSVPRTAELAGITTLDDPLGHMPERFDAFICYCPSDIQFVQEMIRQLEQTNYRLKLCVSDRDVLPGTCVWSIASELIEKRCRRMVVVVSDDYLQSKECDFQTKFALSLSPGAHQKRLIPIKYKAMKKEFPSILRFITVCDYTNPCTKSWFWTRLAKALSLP
UPR CHOP act = activators of apoptotic arm of unfolded protein response (CHOP); 330,000 compounds, 0.34% hits; AID 449763; CHO-CHOP luciferase reporter, UPR activation, luminescence; percent of tunicamycin response over DMSO baseline; activation, % at 10 µM;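 active = at 10 µM dose, activation of 40% or more, normalized to positive control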
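assay system = CHO CHOP reporter cells | amount = 500 CHO-CHOP cells per well | buffer or medium = F12 with 10% FBS | incubation = 16-18 h cell attachment, then 6 h compound exposure, 37 °C | detection = luminescence read with Steady-Glo | read-out = percent activation relative to tunicamycin control | controls = tunicamycin high control, DMSO low control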
CHOP inhibitor = CHOP inhibition in unfolded protein response. CHO-K1 CHOP-promoter luciferase, tunicamycin-induced, 15-18 h. inhibition, % at 10 µM. AID 2732. 220,000 compounds, 3.8% hits;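 active = compounds that reduced the stress-induced luciferase reporter signal by more than about 70% of percent inhibition, limit read from the data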
NOD2 RIPK2 PPI = NOD2-RIPK2 protein interaction inhibition | CHO BLA complementation NOD2-RIPK2, CCF4 ratio | AID 624267 | inhibition, % at 4.98 µM | 360,000 compounds, 0.38% hits; in the data active = inhibition above about 21%
CHOP UPR conf = confirmation of apoptotic unfolded protein response (CHOP) activators; CHO-CHOP cells, CHOP-luciferase reporter luminescence; percent of tunicamycin response, DMSO as zero; AID 463112; activation, % at 10 µM; shares compounds with UPR CHOP act; 1,000 compounds, 64% hits; in the data active = activation above about 33%
Large screens that a line does not name were inactive (follow-up assays come after a bar, where shown).

O=C(N/N=C/c1cccs1)c1cccc(S(=O)(=O)Nc2ccc(Cl)cc2)c1	none
C/C(=N\NC(=O)c1cc2ccccc2cc1O)c1ccccn1	UPR CHOP act 245.0 (no result: TLR4 MyD88 comp, CHOP inhibitor) | CHOP UPR conf 291.9
Cc1cc(C(=O)CCl)c(C)n1CCc1ccccc1	UPR CHOP act 195.7 (no result: TLR9-MyD88 inh, NOD2 RIPK2 PPI) | CHOP UPR conf 204.1
C/C(CC1CC2=C(CC1(C)C)C(C)(C)CCC2)=N\NC(N)=S (centres undefined)	UPR CHOP act 57.0 | CHOP UPR conf inactive
CC1(C)CC(N(Cc2ccc(F)cc2)C(=O)c2ccc(F)cc2)CCO1 (centres undefined)	none (no result: TLR4 MyD88 comp)
CCCCn1nc(C(=O)Nc2ccc(-n3cnnn3)cc2)c2ccccc2c1=O	none (no result: TLR4 MyD88 comp, CHOP inhibitor)
CC(=O)c1ccc(NC(=O)COC(=O)c2ccccc2N=Nc2ccc(N(C)C)cc2)cc1	UPR CHOP act 44.4 | CHOP UPR conf 55.2
Cc1[nH]n(-c2ccccc2)c(=O)c1N=Nc1cccc(Cl)c1	none (no result: TLR4 MyD88 comp, CHOP inhibitor)
N#Cc1c(N2CCCC(O)C2)nc(N)c2c(N)nc3c(c12)CC(=O)N3C12CC3CC(CC(C3)C1)C2 (centres undefined)	UPR CHOP act 46.3 | CHOP UPR conf inactive
O=C(O)c1ccc(OCC(O)Cn2c3ccccc3c3ccccc32)cc1 (centres undefined)	none (no result: TLR4 MyD88 comp)
C=CCNC(=S)N/N=C(\C)c1ccccn1	UPR CHOP act 211.4 | CHOP UPR conf 203.3
CC(=O)NCc1ccc(S(=O)(=O)N2CCCN(C)CC2)cc1	none (no result: TLR4 MyD88 comp, CHOP inhibitor)
N#CCC(=O)Nc1ccc(C(=O)OCC(=O)Nc2ccc3ccccc3c2)cc1	none (no result: TLR4 MyD88 comp, CHOP inhibitor)
O=[N+]([O-])c1ccc(Sc2nnnn2-c2ccccc2)nc1	UPR CHOP act 126.0 (no result: TLR9-MyD88 inh, NOD2 RIPK2 PPI) | CHOP UPR conf 101.5
Cc1nc(NCc2ccco2)c2c(C)c(C)sc2n1	UPR CHOP act 40.6 | CHOP UPR conf inactive
Cc1ccc(NC(=O)CN2C(=O)NC(C)(C3CC3)C2=O)c(C)c1 (centres undefined)	UPR CHOP act 70.0 (no result: TLR4 MyD88 comp, CHOP inhibitor) | CHOP UPR conf inactive
C/C(=N\NC(=O)c1ccc(F)cc1)c1ccccn1	UPR CHOP act 302.8 (no result: TLR4 MyD88 comp, CHOP inhibitor) | CHOP UPR conf 266.7
CNC(=O)Cn1nc(-c2ccc(C)c(S(=O)(=O)N(C)C)c2)c2ccccc2c1=O	none
COc1ccc(/C=C(/NC(=O)c2ccco2)C(=O)Nc2ccc(C(=O)O)cc2)cc1	none (no result: TLR4 MyD88 comp, CHOP inhibitor)
Cc1cc(C)cc(NC(=O)C2CCN(c3cnccn3)CC2)c1	none
CCCC(=O)NC(c1ccccc1)c1ccc2cccnc2c1O (centres undefined)	UPR CHOP act 51.1 (no result: TLR4 MyD88 comp, CHOP inhibitor) | CHOP UPR conf inactive
Cc1ccc(SCC(=O)OCC(=O)N2CCN(C(=O)c3ccco3)CC2)c(C)c1	none (no result: TLR4 MyD88 comp, CHOP inhibitor)
S=C(NNc1cccc(Cl)c1)NC1CCCCC1	none
COc1cc(/C=C2\C(=O)ON=C2c2ccc(Cl)cc2)ccc1O	UPR CHOP act 180.5 (no result: TLR9-MyD88 inh, TLR4 MyD88 comp, CHOP inhibitor, NOD2 RIPK2 PPI) | CHOP UPR conf 142.7
CC(OC(=O)CCc1nc2ccccc2c(=O)[nH]1)C(=O)NC1CCCC1 (centres undefined)	none
O=C(CNC(=O)c1ccc(Cl)c([N+](=O)[O-])c1)OC1CCCCC1=O (centres undefined)	none (no result: TLR4 MyD88 comp, CHOP inhibitor)
CCc1ccc(NC2=CC(=O)C(=O)c3ccccc32)cc1	UPR CHOP act 62.3 (no result: TLR4 MyD88 comp, CHOP inhibitor) | CHOP UPR conf inactive
Cc1cc(C(=O)CCl)c(C)n1Cc1ccco1	UPR CHOP act 98.7 | CHOP UPR conf 235.6
CCOC(=O)C1=CC[C@@H](c2cccc(Br)c2)N(S(=O)(=O)c2ccc(F)cc2)[C@H]1c1cccc(Cl)c1	none (no result: TLR9-MyD88 inh, XBP1 UPR activ, TLR4 MyD88 comp, UPR CHOP act, CHOP inhibitor)
CCOC(=O)c1c[nH]c(=S)n(-c2ccccc2)c1=O	none (no result: TLR4 MyD88 comp, CHOP inhibitor)
Cc1[nH]c2c(C)cccc2c1CCNC(=O)c1ccc2c(c1[N+](=O)[O-])C(=O)c1ccccc1C2=O	UPR CHOP act 47.7 | CHOP UPR conf 39.9
Nn1cnc2c(c1=O)C1(CCCCC1)Cc1ccccc1-2	none
Cc1c(Cc2ccccc2)c(=O)n2c([nH]c3ccccc32)c1C#N	none (no result: TLR4 MyD88 comp)
O=C(Nc1cc([N+](=O)[O-])ccc1F)c1ccc2c(c1)OCCO2	UPR CHOP act 98.9 | CHOP UPR conf inactive
O=C(CCl)N(c1ccccc1)c1ccccc1	none (no result: XBP1 UPR activ, UPR CHOP act)
